Shown are actives, neighbours in structure and some others; about 1.2% of the full set was active somewhere.
Diaphorase inh – inhibits diaphorase or chemically oxidizes, flagging diaphorase assay artifacts; diaphorase resazurin-to-resorufin fluorescence, NADH, 16 min; bacterial (C. kluyveri) enzyme, not human; inhibition, % at 20 µM; 190,000 compounds, 0.69% hits; AID 1217;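 active = primary screen inhibition at 20 µM above a set limit, cut at about 50% in these data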;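 also: plate controls were DMSO with full reaction for no effect and wells lacking NADH for full effect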
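Assay system – diaphorase enzyme from Clostridium kluyveri · Amount – diaphorase 0.14 U/mL (working solution) · Times – reaction incubation of 16 min at room temperature · Controls – No-NADH positive control and DMSO neutral control · Signal – resorufin fluorescence 544/590 nm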
HKDC1 inhibitor – inhibitors of human hexokinase HKDC1. Q2TB90. recombinant HKDC1, G6PDH/diaphorase resazurin coupled fluorescence. inhibition, % at 20 µM. 340,000 compounds, 0.16% hits;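 active = inhibition above about 35% when tested at 20 µM, limit read from the data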;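 also: plate controls were DMSO wells with enzyme for no effect and DMSO wells lacking enzyme for full effect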
Target sequence (Q2TB90 whole entry, looked up): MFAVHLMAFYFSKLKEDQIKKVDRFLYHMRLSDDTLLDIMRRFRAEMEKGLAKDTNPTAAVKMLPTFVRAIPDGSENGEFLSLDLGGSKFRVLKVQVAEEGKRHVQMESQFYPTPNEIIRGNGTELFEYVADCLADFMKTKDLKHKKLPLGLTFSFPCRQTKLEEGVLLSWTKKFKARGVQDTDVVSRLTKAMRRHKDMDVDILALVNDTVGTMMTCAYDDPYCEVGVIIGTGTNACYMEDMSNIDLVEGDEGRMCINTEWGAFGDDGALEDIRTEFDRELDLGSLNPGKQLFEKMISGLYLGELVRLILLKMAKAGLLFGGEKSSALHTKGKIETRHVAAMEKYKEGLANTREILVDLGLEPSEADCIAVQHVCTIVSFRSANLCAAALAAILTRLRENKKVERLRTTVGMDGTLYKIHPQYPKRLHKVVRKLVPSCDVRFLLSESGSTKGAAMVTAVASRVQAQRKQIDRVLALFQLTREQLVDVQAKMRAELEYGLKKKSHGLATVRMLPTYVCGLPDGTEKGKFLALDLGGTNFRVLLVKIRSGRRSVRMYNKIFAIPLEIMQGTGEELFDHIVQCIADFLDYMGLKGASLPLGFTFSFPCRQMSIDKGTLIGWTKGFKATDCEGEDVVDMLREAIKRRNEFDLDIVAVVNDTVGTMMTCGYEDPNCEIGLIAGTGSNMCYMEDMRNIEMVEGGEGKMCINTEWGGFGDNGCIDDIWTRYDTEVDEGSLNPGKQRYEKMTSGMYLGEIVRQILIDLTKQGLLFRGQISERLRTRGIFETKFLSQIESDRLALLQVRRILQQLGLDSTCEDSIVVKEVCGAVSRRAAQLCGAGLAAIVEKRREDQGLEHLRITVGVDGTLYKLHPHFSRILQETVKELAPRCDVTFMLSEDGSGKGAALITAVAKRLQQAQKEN
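System: Recombinant HKDC1 hexokinase | Amount: HKDC1 at 5 µg/mL | Reagent: Glucose with 1 mM ATP | Doses: Single 20 µM dose | Incubation: Reaction time 90 min, room temperature, protected from light | Signal: Coupled resazurin fluorescence, excitation 525 nm, emission 613 nm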
G6PDH CS – inhibits Leuconostoc G6PDH, flagging false hits in G6PDH-based assays. Purified L. mesenteroides G6PDH, diaphorase/resazurin coupled fluorescence, 45 min. inhibition, % at 5 µM. 200,000 compounds, 0.12% hits; in the data active = inhibition above about 50%
Diaph act CS – activates diaphorase or chemically reduces, flagging diaphorase assay artifacts; 190,000 compounds, 0.005% hits; activation factor at 20 µM; Diaphorase/resazurin coupled assay, resorufin fluorescence, 16 min; stronger effect = higher value; 1 = vehicle wells, 0 = NADH-free wells; AID 1229;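 active = diaphorase activity raised at least twofold by the compound at 20 µM; inactive = activation factor below 2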
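Material: purified diaphorase enzyme from Clostridium kluyveri / Medium: HEPES pH 7.4 buffer with MgCl2 and Tween 20 / Schedule: enzyme reaction of 16 min at room temperature / Measured by: resorufin fluorescence, excitation 544 nm, emission 590 nm / Evaluation: rise in resorufin formation, marking diaphorase activation or chemical reduction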
PfGluPho inh – PfG6PD (Plasmodium falciparum) enzyme inhibition | AID 504690 | PfGluPho enzyme, NADPH resazurin-diaphorase fluorescence | inhibition, % at 20 µM | 350,000 compounds, 0.78% hits;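 active = inhibition reaching at least a set limit at 20 µM in the primary screen, cut at about 59% in these data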;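 also: 0% = DMSO wells with substrate and 100% = DMSO wells lacking glucose-6-phosphate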
PfG6PD confirm – PfG6PD inhibition, single-dose confirmed; shares compounds with PfGluPho inh; recombinant PfGluPho, NADPH-diaphorase-resazurin fluorescence; inhibition, % at 20 µM; 2,400 compounds, 34% hits;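 active = inhibition of at least 50% at 20 µM in any single replicate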;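 also: 0% = DMSO with substrate and 100% = DMSO lacking glucose-6-phosphate substrate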
Diaph ctr 10uM – inhibits diaphorase or oxidizes, flagging false PfG6PD hits; shares compounds with PfGluPho inh; diaphorase-coupled resazurin reduction, fluorescence, NADPH 10 uM; inhibition, % at 20 µM; 820 compounds, 39% hits; AID 504862;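 active = average inhibition reaching 50% or more with the compound at 20 µM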;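 also: resorufin red fluorescence formed as diaphorase reduces resazurin using NADPH; 0% = DMSO with enzyme and 100% = DMSO without enzyme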
Diaphorase 30uM – counter-screen for P. falciparum G6PD inhibitors: diaphorase inhibitors, oxidizers. 820 compounds, 29% hits. shares compounds with PfGluPho inh. Diaphorase/resazurin coupled assay, resorufin fluorescence, 30 uM NADPH. inhibition, % at 20 µM;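 active = inhibition averaging 50% or more, tested at 20 µM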;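 also: 0% = DMSO with enzyme and 100% = DMSO wells lacking diaphorase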
* = called active by the depositor.

C[C@@H]1CN([C@@H](C)CO)C(=O)CCCn2nncc2CO[C@@H]1CN(C)C(=O)Nc1cccc(Oc2ccccn2)c1 was read as PfGluPho inh -2.
`Brc1ccc(C2C3=C(Nc4ncnn42)c2ccccc2OC3c2ccncc2)cc1` (configuration not stated) gave Diaphorase inh 16, HKDC1 inhibitor 10, G6PDH CS 6, Diaph act CS 0.8, PfGluPho inh 83*, PfG6PD confirm 54*, Diaph ctr 10uM 52* and Diaphorase 30uM 57*.
Screening Cc1ccc(NC(=O)c2cc3ccccc3o2)cc1Cl returned HKDC1 inhibitor 1, PfGluPho inh 100* and PfG6PD confirm 18.
Screening O=C(Oc1ccc(Br)cc1C(=S)N1CCOCC1)c1ccc([N+](=O)[O-])cc1[N+](=O)[O-] returned HKDC1 inhibitor -2, PfGluPho inh 60* and PfG6PD confirm 22.
Screening Cc1ccc(S(=O)c2ccc([N+](=O)[O-])c3nonc23)cc1 (configuration not stated) returned PfGluPho inh 117*, PfG6PD confirm 103*, Diaph ctr 10uM 11 and Diaphorase 30uM 11.
COC(=O)[C@H](CC(C)C)NS(=O)(=O)c1ccc(F)cc1Br was read as PfGluPho inh 12.
Screening N#Cc1c(N)n[nH]c1-c1cc2c([nH]1)CCCC2 returned Diaphorase inh 24, HKDC1 inhibitor 2, G6PDH CS 3, Diaph act CS 0.8 and PfGluPho inh 1.
`CN1CCc2cccc3c2[C@@H]1Cc1ccc(O)c(O)c1-3` gave Diaphorase inh 69*, HKDC1 inhibitor 10, G6PDH CS 40, Diaph act CS 0.3, PfGluPho inh 89*, PfG6PD confirm 86*, Diaph ctr 10uM 10 and Diaphorase 30uM 6.
C[n+]1cccc2c(Br)ccc([O-])c21 was read as HKDC1 inhibitor 29, PfGluPho inh 114* and PfG6PD confirm 17.
Screening COc1ccc(C2CC(=O)C=C3c4ccc(OC)cc4CCC32)cc1 (configuration not stated) returned PfGluPho inh -17.
For CCOC(=O)N1CCN(C(=O)c2ccc(CS(=O)c3cccc(C)c3)o2)CC1 (configuration not stated) the results were PfGluPho inh 6.
COc1ccc(NC(=O)c2oc3ccccc3c2CSC)cn1 was read as HKDC1 inhibitor 3, PfGluPho inh 73* and PfG6PD confirm 29.
For O=C(CNC(=O)c1cccs1)OCC(=O)c1ccc([N+](=O)[O-])cc1 the results were Diaphorase inh -2, HKDC1 inhibitor -1, G6PDH CS 10, Diaph act CS 1, PfGluPho inh 68*, PfG6PD confirm 49*, Diaph ctr 10uM -8 and Diaphorase 30uM -10.
CC(=O)N(c1cc(C)ccc1C)c1ccccc1[N+](=O)[O-] was read as HKDC1 inhibitor -5 and PfGluPho inh -4.
Screening COc1ccc(/C(O)=C2/C(=O)C(=O)N(c3ncccn3)C2c2ccc(F)cc2)cc1 (configuration not stated) returned HKDC1 inhibitor -3 and PfGluPho inh -2.
CCCc1cc(-c2nc(N)ncc2-c2csc(C)n2)c(O)cc1OC was read as Diaphorase inh 17, HKDC1 inhibitor 4, G6PDH CS 1, Diaph act CS 0.8 and PfGluPho inh -15.
Screening Oc1ccc(NCc2cccc(OCc3ccccc3)c2)cc1 returned Diaphorase inh 43, HKDC1 inhibitor 8, G6PDH CS 18, Diaph act CS 0.6, PfGluPho inh 59* and PfG6PD confirm 4.
For CCCCn1c(=O)cc(O)c2ccccc21 the results were Diaphorase inh 14, HKDC1 inhibitor 3, G6PDH CS 2, Diaph act CS 0.9 and PfGluPho inh 4.
CC(=O)c1c(C)oc2c1C(=O)c1ccccc1C2=O was read as Diaphorase inh 16, HKDC1 inhibitor 2, G6PDH CS 4, Diaph act CS 0.8 and PfGluPho inh -39.
`COc1ccc(OC2C(=O)N(c3ccc(C)c(C)c3)C2c2ccc(OC)c(OC)c2)cc1` (configuration not stated) gave Diaphorase inh 22, HKDC1 inhibitor 1, G6PDH CS -20, Diaph act CS 0.8, PfGluPho inh 97* and PfG6PD confirm 28.
Cc1ccc(Sc2cc(NCCCO)c([N+](=O)[O-])c3nonc23)cc1 was read as HKDC1 inhibitor 6 and PfGluPho inh 11.
`Cc1ccc(C(=O)COC(=O)CNC(=O)CNC(=O)c2ccc(C)cc2)cc1` gave Diaphorase inh -6, HKDC1 inhibitor -7, G6PDH CS 15, Diaph act CS 1.1 and PfGluPho inh -5.
For Cc1ccc2nc(/C(C#N)=C\c3ccc(N4CCOCC4)o3)[nH]c2c1 the results were Diaphorase inh 36, HKDC1 inhibitor 11, G6PDH CS 15, Diaph act CS 0.6 and PfGluPho inh 25.
Screening CCn1c(N)c(C(=O)NCCCOC)sc1=S returned Diaphorase inh 10, HKDC1 inhibitor -4, G6PDH CS 18, Diaph act CS 0.9, PfGluPho inh 65* and PfG6PD confirm 13.
For COc1ccccc1/C=N/NC(=O)CCSc1ccccc1 the results were Diaphorase inh 0, HKDC1 inhibitor 1, G6PDH CS -4, Diaph act CS 1, PfGluPho inh 63*, PfG6PD confirm 72*, Diaph ctr 10uM 65* and Diaphorase 30uM 67*.
`COc1ccc(C(=O)Nc2ccc3ccccc3c2)c(OC)c1` gave HKDC1 inhibitor 1, PfGluPho inh 74* and PfG6PD confirm 12.
For Nc1ccc2nc(-c3ccccc3)c(-c3ccccc3)nc2c1 the results were HKDC1 inhibitor 9, PfGluPho inh 79* and PfG6PD confirm -1.
`COc1ccc(CCn2c(NN=C(C)C)nc3c2c(=O)[nH]c(=O)n3C)cc1` gave HKDC1 inhibitor 10, PfGluPho inh 118*, PfG6PD confirm 51*, Diaph ctr 10uM -1 and Diaphorase 30uM -7.
Screening COc1ccc(-c2ccc(CN3C(C)C(=O)N(Cc4cn(CCC5OCCO5)nn4)CCS3(=O)=O)cc2)cc1 (configuration not stated) returned PfGluPho inh 8.
Screening COc1ccccc1C(=O)Nc1cc(Cl)ccc1O returned Diaphorase inh 19, HKDC1 inhibitor -5, G6PDH CS 14, Diaph act CS 0.8 and PfGluPho inh 35.
For O=S(=O)(Nc1ccccc1N1CCCCC1)c1ccc(Cl)s1 the results were Diaphorase inh 18, HKDC1 inhibitor 2, G6PDH CS 6, Diaph act CS 0.8, PfGluPho inh 86* and PfG6PD confirm 22.
`COc1ccccc1-c1ccc([C@@H]2C[C@H]3[C@H](CON3C)CN2C(=O)c2ccc(-c3ccccc3)cc2)cc1` gave PfGluPho inh 19.
Screening COc1ccc(OCc2nc3ccccc3[nH]2)cc1 returned Diaphorase inh -4, HKDC1 inhibitor -10, G6PDH CS -1, Diaph act CS 1 and PfGluPho inh -6.
